# Columns and labels:
# Type in all cases: functional
# [1] = tested on: Staphylococcus epidermidis; experiment: Antibacterial activity against methicillin-resistant Staphylococcus epidermidis 14-21 after 18 to 24 hrs
# [2] = tested on: Staphylococcus aureus; experiment: Antibacterial activity against Staphylococcus aureus CMCC 26003 after 18 to 24 hrs
# Summary of the method: (§1)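 MIC by standard NCCLS reference procedure (M100-S11); lowest concentration of compound inhibiting visible bacterial growth after incubation at 35 °C for 18–24 h, read as complete inhibition of growth. Ciprofloxacin, levofloxacin and moxifloxacin run alongside as reference agents.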
# [3] = tested on: Pseudomonas aeruginosa; experiment: Antibacterial activity against Pseudomonas aeruginosa 14-16 after 18 to 24 hrs; summary of the method: as §1
# [4] = tested on: Mycobacterium tuberculosis; experiment: Antimycobacterial activity against Mycobacterium tuberculosis H37Rv ATCC 27294 by alamar blue assay
# Summary of the method: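 Microplate Alamar Blue Assay; MIC is the lowest concentration giving ≥90% reduction in fluorescence relative to the mean of replicate bacterium-only controls. MDR strain 6133 is resistant to isoniazid and rifampicin.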
# [5] = tested on: Staphylococcus aureus; experiment: Antibacterial activity against methicillin-sensitive Staphylococcus aureus 14-3 after 18 to 24 hrs; summary of the method: as §1
# [6] = tested on: Escherichia coli; experiment: Antibacterial activity against Escherichia coli ATCC 25922 after 18 to 24 hrs; summary of the method: as §1
# [7] = tested on: Enterococcus faecium; experiment: Antibacterial activity against Enterococcus faecium 14-5 after 18 to 24 hrs; summary of the method: as §1
# [8] = tested on: Escherichia coli; experiment: Antibacterial activity against Escherichia coli 14-1 after 18 to 24 hrs; summary of the method: as §1
# [9] = tested on: Enterococcus faecium; experiment: Antibacterial activity against Enterococcus faecium 14-1 after 18 to 24 hrs; summary of the method: as §1
# [10] = tested on: Enterococcus faecium; experiment: Antibacterial activity against Enterococcus faecium 14-6 after 18 to 24 hrs; summary of the method: as §1
# [11] = tested on: Pseudomonas aeruginosa; experiment: Antibacterial activity against Pseudomonas aeruginosa ATCC 27853 after 18 to 24 hrs; summary of the method: as §1
# [12] = tested on: Pseudomonas aeruginosa; experiment: Antibacterial activity against Pseudomonas aeruginosa 14-15 after 18 to 24 hrs; summary of the method: as §1
# [13] = tested on: Escherichia coli; experiment: Antibacterial activity against Escherichia coli 14-2 after 18 to 24 hrs; summary of the method: as §1
# [14] = tested on: Pseudomonas aeruginosa; experiment: Antibacterial activity against Pseudomonas aeruginosa 14-14 after 18 to 24 hrs; summary of the method: as §1
# [15] = tested on: Staphylococcus aureus; experiment: Antibacterial activity against methicillin-resistant Staphylococcus aureus 14-4 after 18 to 24 hrs
# [16] = tested on: Klebsiella pneumoniae; experiment: Antibacterial activity against Klebsiella pneumoniae 14-3 after 18 to 24 hrs; summary of the method: as §1
# [17] = tested on: Staphylococcus epidermidis; experiment: Antibacterial activity against methicillin-sensitive Staphylococcus epidermidis 14-2 after 18 to 24 hrs; summary of the method: as §1
# [18] = tested on: Klebsiella pneumoniae; experiment: Antibacterial activity against Klebsiella pneumoniae 14-4 after 18 to 24 hrs; summary of the method: as §1
# [19] = tested on: Enterococcus faecalis; experiment: Antibacterial activity against Enterococcus faecalis 14-2 after 18 to 24 hrs; summary of the method: as §1
# [20] = tested on: Pseudomonas aeruginosa; experiment: Antibacterial activity against Pseudomonas aeruginosa 14-19 after 18 to 24 hrs; summary of the method: as §1
# [21] = tested on: Enterococcus faecium; experiment: Antibacterial activity against Enterococcus faecium 14-2 after 18 to 24 hrs; summary of the method: as §1
# [22] = tested on: Klebsiella pneumoniae; experiment: Antibacterial activity against ESBL-positive Klebsiella pneumoniae 14-18 after 18 to 24 hrs; summary of the method: as §1
# [23] = tested on: Escherichia coli; experiment: Antibacterial activity against ESBL-positive Escherichia coli 14-2 after 18 to 24 hrs; summary of the method: as §1
# [24] = tested on: Staphylococcus aureus; experiment: Antibacterial activity against methicillin-sensitive Staphylococcus aureus 14-1 after 18 to 24 hrs; summary of the method: as §1
# [25] = tested on: Klebsiella pneumoniae; experiment: Antibacterial activity against Klebsiella pneumoniae 14-1 after 18 to 24 hrs; summary of the method: as §1
# [26] = tested on: Staphylococcus aureus; experiment: Antibacterial activity against methicillin-sensitive Staphylococcus aureus 14-4 after 18 to 24 hrs; summary of the method: as §1
# [27] = tested on: Pseudomonas aeruginosa; experiment: Antibacterial activity against Pseudomonas aeruginosa 14-9 after 18 to 24 hrs; summary of the method: as §1
# [28] = tested on: Klebsiella pneumoniae; experiment: Antibacterial activity against Klebsiella pneumoniae 14-2 after 18 to 24 hrs; summary of the method: as §1
# [29] = tested on: Enterococcus faecalis; experiment: Antibacterial activity against Enterococcus faecalis 14-1 after 18 to 24 hrs; summary of the method: as §1
# [30] = tested on: Escherichia coli; experiment: Antibacterial activity against ESBL-positive Escherichia coli 14-1 after 18 to 24 hrs; summary of the method: as §1
# [31] = tested on: Klebsiella pneumoniae; experiment: Antibacterial activity against ESBL-positive Klebsiella pneumoniae 14-17 after 18 to 24 hrs; summary of the method: as §1
# [32] = tested on: Klebsiella pneumoniae; experiment: Antibacterial activity against ESBL-positive Klebsiella pneumoniae 14-19 after 18 to 24 hrs; summary of the method: as §1
# [33] = tested on: Staphylococcus epidermidis; experiment: Antibacterial activity against methicillin-resistant Staphylococcus epidermidis 14-22 after 18 to 24 hrs
# [34] = tested on: Staphylococcus aureus; experiment: Antibacterial activity against methicillin-resistant Staphylococcus aureus 14-5 after 18 to 24 hrs
# [35] = tested on: Staphylococcus aureus; experiment: Antibacterial activity against methicillin-sensitive Staphylococcus aureus 14-2 after 18 to 24 hrs; summary of the method: as §1
# [36] = tested on: Staphylococcus epidermidis; experiment: Antibacterial activity against methicillin-resistant Staphylococcus epidermidis 14-37 after 18 to 24 hrs
# [37] = tested on: Streptococcus pneumoniae; experiment: Antibacterial activity against Streptococcus pneumoniae ATCC 19615 after 18 to 24 hrs; summary of the method: as §1
# [38] = tested on: Staphylococcus epidermidis; experiment: Antibacterial activity against methicillin-resistant Staphylococcus epidermidis 14-39 after 18 to 24 hrs
Compound,MIC [1],MIC [2],MIC [3],MIC90 [4],MIC [5],MIC [6],MIC [7],MIC [8],MIC [9],MIC [10],MIC [11],MIC [12],MIC [13],MIC [14],MIC [15],MIC [16],MIC [17],MIC [18],MIC [19],MIC [20],further results
CC1(CN)CN(c2nc3c(cc2F)c(=O)c(C(=O)O)cn3[C@@H]2C[C@@H]2F)C/C1=N\OCc1ccccc1 (some centres undefined),4 µg/mL,< 0.008 µg/mL,32 µg/mL,0.514 µg/mL,< 0.008 µg/mL,0.125 µg/mL,8 µg/mL,> 128 µg/mL,4 µg/mL,8 µg/mL,8 µg/mL,32 µg/mL,> 128 µg/mL,32 µg/mL,8 µg/mL,128 µg/mL,16 µg/mL,> 128 µg/mL,0.25 µg/mL,8 µg/mL,MIC [21]: 4 µg/mL; MIC [22]: 32 µg/mL; MIC [23]: > 128 µg/mL; MIC [24]: 2 µg/mL; MIC [25]: 128 µg/mL; MIC [26]: < 0.008 µg/mL; MIC [27]: 16 µg/mL; MIC [28]: > 128 µg/mL; MIC [29]: 32 µg/mL; MIC [30]: 8 µg/mL; MIC [31]: 16 µg/mL; MIC [32]: 64 µg/mL; MIC [33]: 4 µg/mL; MIC [34]: 4 µg/mL; MIC [35]: < 0.008 µg/mL; MIC [36]: 16 µg/mL; MIC [37]: < 0.008 µg/mL; MIC [38]: 16 µg/mL
CO/N=C1\CN(c2nc3c(cc2F)c(=O)c(C(=O)O)cn3[C@@H]2C[C@@H]2F)CC1(C)N (some centres undefined),128 µg/mL,0.25 µg/mL,32 µg/mL,0.392 µg/mL,0.5 µg/mL,0.5 µg/mL,> 128 µg/mL,> 128 µg/mL,> 128 µg/mL,> 128 µg/mL,8 µg/mL,32 µg/mL,> 128 µg/mL,32 µg/mL,128 µg/mL,> 128 µg/mL,> 128 µg/mL,> 128 µg/mL,2 µg/mL,32 µg/mL,MIC [21]: > 128 µg/mL; MIC [22]: 32 µg/mL; MIC [23]: > 128 µg/mL; MIC [24]: 16 µg/mL; MIC [25]: > 128 µg/mL; MIC [26]: 0.5 µg/mL; MIC [27]: 16 µg/mL; MIC [28]: > 128 µg/mL; MIC [29]: 128 µg/mL; MIC [30]: 32 µg/mL; MIC [31]: 16 µg/mL; MIC [32]: > 128 µg/mL; MIC [33]: 32 µg/mL; MIC [34]: 128 µg/mL; MIC [35]: 0.5 µg/mL; MIC [36]: 32 µg/mL; MIC [37]: 0.25 µg/mL; MIC [38]: 64 µg/mL
CCO/N=C1\CN(c2nc3c(cc2F)c(=O)c(C(=O)O)cn3[C@@H]2C[C@@H]2F)CC1(C)N (some centres undefined),64 µg/mL,0.25 µg/mL,32 µg/mL,0.42 µg/mL,0.5 µg/mL,1 µg/mL,> 128 µg/mL,> 128 µg/mL,> 128 µg/mL,> 128 µg/mL,16 µg/mL,32 µg/mL,> 128 µg/mL,32 µg/mL,64 µg/mL,128 µg/mL,> 128 µg/mL,> 128 µg/mL,2 µg/mL,64 µg/mL,MIC [21]: > 128 µg/mL; MIC [22]: 32 µg/mL; MIC [23]: > 128 µg/mL; MIC [24]: 64 µg/mL; MIC [25]: 128 µg/mL; MIC [26]: 1 µg/mL; MIC [27]: 16 µg/mL; MIC [28]: > 128 µg/mL; MIC [29]: 128 µg/mL; MIC [30]: 32 µg/mL; MIC [31]: 32 µg/mL; MIC [32]: 128 µg/mL; MIC [33]: 32 µg/mL; MIC [34]: 128 µg/mL; MIC [35]: 0.25 µg/mL; MIC [36]: 32 µg/mL; MIC [37]: 0.25 µg/mL; MIC [38]: 128 µg/mL

# From ChEMBL document CHEMBL3632558, “Synthesis, antimycobacterial and antibacterial activity of l-[(1R,2S)-2-fluorocyclopropyl]naphthyridone derivatives containing an oxime-functionalized pyrrolidine moiety” (2015)
